Values after ≈ are worked out from the molar mass of the structure shown.
Key:
Type in all cases: functional
Candida parapsilosis = assay: Minimum concentration required to inhibit the growth of Candida parapsilosis ATCC 90018 was determined; conditions: Lodderomyces parapsilosis
Outline: (§1)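 Yeast cells grown in microplates in RPMI1640 buffered to pH 7.0 at 35 °C, without serum. The MIC is the lowest concentration that inhibits growth by 80%.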

Candida albicans [1] = assay: Minimum concentration required to inhibit the growth of Candida albicans ATCC 64550 was determined; outline: as §1
Nakaseomyces glabratus = assay: Minimum concentration required to inhibit the growth of Candida glabrata ATCC 90030 was determined; outline: as §1
Candida tropicalis = assay: Minimum concentration required to inhibit the growth of Candida tropicalis ATCC750 was determined; outline: as §1
Candida albicans [2] = assay: Minimum concentration required to inhibit the growth of Candida albicans ATCC 24433 was determined in the presence of horse serum (20%).
Outline: (§2)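 Run in RPMI1640 buffered at pH 7.0 with 20% horse serum added for the incubation, in microplates at 35 °C. The MIC is the lowest concentration inhibiting growth by 80%.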

Aspergillus fumigatus = assay: Minimum concentration required to inhibit the growth of Aspergillus fumigatus ATCC 26430 was determined
Outline: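 Microplate broth assay in RPMI1640 buffered at pH 7.0, incubated at 30 °C. The MIC was taken as the lowest test concentration giving 80% growth inhibition.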

Candida albicans [3] = assay: Minimum concentration required to inhibit the growth of Candida albicans ATCC 24433 was determined; outline: as §1
Candida albicans [4] = assay: Minimum concentration required to inhibit the growth of Candida albicans SANK51486 was determined in the presence of horse serum (20%).; outline: as §2
Cryptococcus neoformans = assay: Minimum concentration required to inhibit the growth of Cryptococcus neoformans TIMM1855 was determined
Outline: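 Medium was yeast nitrogen base buffered at pH 7.0, with microplates incubated at 35 °C. The MIC was defined as the lowest concentration producing 80% growth inhibition.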

Candida albicans [5] = assay: Minimum concentration required to inhibit the growth of Candida albicans SANK51486 was determined; outline: as §1
Candida albicans [6] = assay: Minimum concentration required to inhibit the growth of Candida albicans TIMM3164 was determined; outline: as §1

SMILES	MIC (Candida parapsilosis)	MIC (Candida albicans [1])	MIC (Nakaseomyces glabratus)	MIC (Candida tropicalis)	MIC (Candida albicans [2])	MIC (Aspergillus fumigatus)	MIC (Candida albicans [3])	MIC (Candida albicans [4])	MIC (Cryptococcus neoformans)	MIC (Candida albicans [5])	MIC (Candida albicans [6])
CC(C)C1=CC2CC3(C=O)[C@@H]4CC[C@@H](C)[C@H]4CC2(CO[C@@H]2C[C@H](C)N(Cc4ccccc4)C2)C13C(=O)O (some centres undefined)	> 16 µg/mL	2 µg/mL (≈ 3.95 µM)	> 16 µg/mL	8 µg/mL (≈ 15.8 µM)	4 µg/mL	> 16 µg/mL	1 µg/mL (≈ 1.98 µM)	1 µg/mL	> 16 µg/mL	0.5 µg/mL (≈ 0.989 µM)	2 µg/mL (≈ 3.95 µM)
CC(C)C1=CC2CC3(C=O)[C@@H]4CC[C@@H](C)[C@H]4CC2(CO[C@@H]2C[C@H](C)N(Cc4ccc5c(c4)OCO5)C2)C13C(=O)O (some centres undefined)	> 16 µg/mL	0.5 µg/mL (≈ 0.91 µM)	> 16 µg/mL	4 µg/mL (≈ 7.28 µM)	1 µg/mL	> 16 µg/mL	0.25 µg/mL (≈ 0.455 µM)	0.5 µg/mL	> 16 µg/mL	0.13 µg/mL (≈ 0.236 µM)	0.5 µg/mL (≈ 0.91 µM)
C=C(C)CN1C[C@H](OCC23C[C@@H]4[C@H](C)CC[C@H]4C4(C=O)CC2C=C(C(C)C)C34C(=O)O)O[C@H](C)[C@@H](OC)C1 (some centres undefined)	> 16 µg/mL	0.03 µg/mL (≈ 0.0566 µM)	0.25 µg/mL (≈ 0.472 µM)	0.13 µg/mL (≈ 0.245 µM)	0.5 µg/mL	> 16 µg/mL	0.03 µg/mL (≈ 0.0566 µM)	0.25 µg/mL	0.25 µg/mL (≈ 0.472 µM)	0.02 µg/mL (≈ 0.0378 µM)	0.03 µg/mL (≈ 0.0566 µM)
CC(C)C1=CC2CC3(C=O)[C@@H]4CC[C@@H](C)[C@H]4CC2(CS[C@@H]2C[C@H](C)N(Cc4ccccc4)C2)C13C(=O)O (some centres undefined)	> 16 µg/mL	1 µg/mL (≈ 1.92 µM)	> 16 µg/mL	4 µg/mL (≈ 7.67 µM)	8 µg/mL	> 16 µg/mL	0.5 µg/mL (≈ 0.958 µM)	4 µg/mL	> 16 µg/mL	0.25 µg/mL (≈ 0.479 µM)	1 µg/mL (≈ 1.92 µM)
C/C=C/C=C\C(=O)O[C@H]1[C@H](O)[C@H](OCC23C[C@@H]4[C@H](C)CC[C@H]4C4(C=O)CC2C=C(C(C)C)C34C(=O)O)O[C@H](C)[C@H]1OC (some centres undefined)	> 4 µg/mL	0.5 µg/mL (≈ 0.852 µM)	> 4 µg/mL	0.5 µg/mL (≈ 0.852 µM)	4 µg/mL	> 4 µg/mL	0.5 µg/mL (≈ 0.852 µM)	–	0.25 µg/mL (≈ 0.426 µM)	0.25 µg/mL (≈ 0.426 µM)	0.5 µg/mL (≈ 0.852 µM)
OC(Cn1cncn1)(Cn1cncn1)c1ccc(F)cc1F [FLUCONAZOLE]	0.5 µg/mL (≈ 1.63 µM)	> 4 µg/mL	> 4 µg/mL	2 µg/mL (≈ 6.53 µM)	–	> 4 µg/mL	0.5 µg/mL (≈ 1.63 µM)	–	> 4 µg/mL	0.25 µg/mL (≈ 0.816 µM)	> 4 µg/mL
COc1ccc(CN2C[C@H](OCC34C[C@@H]5[C@H](C)CC[C@H]5C5(C=O)CC3C=C(C(C)C)C45C(=O)O)C[C@@H]2C)cc1 (some centres undefined)	> 16 µg/mL	0.5 µg/mL (≈ 0.933 µM)	16 µg/mL (≈ 29.9 µM)	4 µg/mL (≈ 7.47 µM)	1 µg/mL	> 16 µg/mL	0.5 µg/mL (≈ 0.933 µM)	0.5 µg/mL	> 16 µg/mL	0.25 µg/mL (≈ 0.467 µM)	0.5 µg/mL (≈ 0.933 µM)

— ChEMBL document CHEMBL1135349, “Synthesis and evaluation of novel pyrrolidinyl sordaricin derivatives as antifungal agents” (2002)
